# Assay outcomes from PubChem.
# Shown are actives, neighbours in structure and some others; about 1.1% of the full set was active somewhere.
# Diaph inh CS: diaphorase inhibition or chemical oxidation counter-screen; inhibition, % at 20 µM; 0.69% of 190,000 active; diaphorase resazurin-to-resorufin fluorescence, NADH, 16 min; bacterial (C. kluyveri) enzyme, not human;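 active means primary screen inhibition at 20 µM above a set limit, cut at about 50% in these data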;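 further: plate controls were DMSO with full reaction for no effect and wells lacking NADH for full effect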
#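 Assay system: diaphorase enzyme from Clostridium kluyveri; Input: enzyme working solution with 0.14 U/mL diaphorase; Timing: 16 min at room temperature; Technique: resorufin fluorescence, excitation 544 nm, emission 590 nm; Benchmarks: positive control minus NADH, DMSO neutral control.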
# Diaphorase act: diaphorase activation or chemical reduction counter-screen. 0.005% of 190,000 active. activation factor at 20 µM. Diaphorase/resazurin coupled assay, resorufin fluorescence, 16 min; hits give high values; 1 = vehicle wells, 0 = NADH-free wells;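 active means diaphorase activity raised at least twofold by the compound at 20 µM; inactive means activation factor below 2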
#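 Material: Purified diaphorase enzyme from Clostridium kluyveri | Buffer or medium: 50 mM HEPES pH 7.4 with 4.542 mM MgCl2, 0.005% Tween 20 | Times: 16 min enzyme reaction, ambient temperature | Signal: Red resorufin fluorescence at 544/590 nm excitation/emission | Measure: Increased resorufin signal from activators or reducing compounds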
# PMI act: activators of human phosphomannose isomerase. P34949. purified human PMI, coupled resazurin fluorescence, 20 min; hits give high values; 1 = vehicle control, 0 substrate-free wells. activation factor at 20 µM. 0.005% of 190,000 active. AID 1214;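 active means activation factor of 2 or more at 20 µM, relative to plate controls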
# Target sequence (P34949 whole entry, looked up): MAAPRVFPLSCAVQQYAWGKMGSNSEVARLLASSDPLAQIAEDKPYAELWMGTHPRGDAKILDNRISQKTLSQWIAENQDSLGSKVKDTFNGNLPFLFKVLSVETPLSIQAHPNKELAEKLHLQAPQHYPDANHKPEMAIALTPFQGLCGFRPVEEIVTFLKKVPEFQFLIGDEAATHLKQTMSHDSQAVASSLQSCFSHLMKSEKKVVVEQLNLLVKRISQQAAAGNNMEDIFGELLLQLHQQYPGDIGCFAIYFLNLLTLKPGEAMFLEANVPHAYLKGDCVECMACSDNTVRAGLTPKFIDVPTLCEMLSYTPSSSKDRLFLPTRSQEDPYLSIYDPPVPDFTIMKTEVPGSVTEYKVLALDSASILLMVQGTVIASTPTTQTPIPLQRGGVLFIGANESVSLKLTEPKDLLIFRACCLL
# G6PDH CS: L. mesenteroides G6PDH inhibition counter-screen; 0.12% of 200,000 active; inhibition, % at 5 µM; Purified L. mesenteroides G6PDH, diaphorase/resazurin coupled fluorescence, 45 min; AID 1020; in the data active means inhibition above about 50%
# PMI act satM6P: PMI (human) activation, high substrate | P34949 | coupled PMI enzyme assay, resazurin fluorescence, 20 min; hits give high values; 1 = untreated enzyme, 0 = substrate-free blank | activation factor at 20 µM | 0.34% of 190,000 active | AID 1216;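 active means activation factor of 2 or more at 20 µM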
#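 test system = human PMI in coupled enzyme assay | medium = HEPES-buffered pH 7.4 with magnesium and detergent | also added = 1.0 mM mannose-6-phosphate substrate with 0.22 mM NADP+ | compound = 20 µM single dose | times = 20 min incubation at room temperature | measured by = resorufin fluorescence (Ex 544/Em 590 nm) from resazurin via diaphorase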
# Redox H2O2 prof: compounds producing H2O2 with reducing agent – biochemical, NIH compound library profiling, artefact control for MLSCN library redox annotation, primary screen. DTT-dependent redox cycling H2O2, phenol red/HRP absorbance; 100% = 100 µM peroxide control, 0% = buffer. activation, % at 10 µM. 0.03% of 200,000 active. AID 878;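 active means activation of at least 50% relative to the plate's high and low controls in the primary single-dose screen; inactive means activation below 50%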;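 further: compound incubated with DTT at 0.8 mM final as the reducing agent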
# Starred values were filed as active, the others as inactive; . = no result shown.
SMILES,Diaph inh CS,Diaphorase act,PMI act,G6PDH CS,PMI act satM6P,Redox H2O2 prof
CC(=O)c1cc(F)ccc1OCC(=O)N1CCN(c2ccc(F)cc2)CC1,7,0.9,1.1,-1,1,0
CCOC(=O)C(=O)NNc1ccc(Cl)cc1,16,0.8,1.7,5,2.5*,-2
Oc1ccc(/C=N/N2CCOCC2)c(O)c1O,69*,0.3,0.3,52*,0.3,-1
O=C1C(Nc2ccc(O)cc2)=C/C(=N/S(=O)(=O)c2cccs2)c2ccccc21,-12,1.1,0.9,47,0.5,0
Cc1nc(C/C(=N\N)c2ccc(O)cc2O)cs1,16,0.8,1.6,6,2.3*,-1
Cc1cc(C)n2nc(SC(C)C(=O)Nc3ccc(Cl)cn3)nc2n1 (configuration not stated),66*,0.3,0.8,4,0.8,0
COc1cc(CN2CCN(Cc3ccc([N+](=O)[O-])cc3)CC2)c([N+](=O)[O-])cc1OC,30,0.7,0.8,12,0.4,-2
O=C1CC(c2ccc(O)cc2)Oc2cc(O)cc(O)c21 (configuration not stated),21,0.8,0.9,23,0.7,0
OCCCNC(=S)Nc1ccc2nc(-c3ccccn3)c(-c3ccccn3)nc2c1,68*,0.3,0.4,52*,0.9,3
COc1ncnc2c1oc1nc(C(C)C)c3c(c12)CC(C)(C)OC3,88*,0.1,0.9,6,1,0
Cc1ccc(N2NC(=O)/C(=C/c3ccc(-c4ccc(Cl)c(C(=O)O)c4)o3)C2=O)cc1,23,0.8,1,8,0.8,0
Cc1sc(Cc2nc(O)cs2)nc1-c1ccccc1,5,1,1,1,1.2,0
CN(C)CCCNC(=O)c1cc(C(=O)c2ccc(F)cc2)c[nH]1,6,0.9,1,-1,0.9,-2
COc1cc(NC(=S)N2CCc3ccccc3C2)cc(OC)c1,8,0.9,0.8,5,0.9,0
Cc1ccc(C(=O)N2N=C3c4ccccc4S(=O)(=O)N3[C@H]2N(C)C)cc1,23,0.8,0.9,12,0.9,-1
Clc1ccc(-c2c[nH]c3ccccc23)nn1,63*,0.4,1,2,1,0
CCOC(=O)c1c(C)sc2c1N(C(=O)CN1CCOCC1)c1cc(Cl)ccc1S2,57*,0.4,0.9,-4,1,0
O=C(N/N=C/c1ccccn1)c1cc(-c2cccc3ccccc23)n[nH]1,30,0.7,1,-68,1,0
Cc1cc(C)n(C(=O)CCCn2nc(C)c([N+](=O)[O-])c2C)n1,-11,1.1,1.1,13,1.1,0
Cc1csc(NC(=O)CSc2nnc(NC(=O)COc3ccc(Cl)cc3)s2)n1,-8,1.1,1.1,19,1,0
C/C(=N\Nc1ccc(F)cc1)c1ccncc1,12,0.9,1.6,8,2.5*,0
O=C(COc1ccc(S(=O)(=O)N2CCCC2)cc1)Nc1ccc2c(c1)OCCO2,12,0.9,1,1,0.9,-1
COc1ccc(C)cc1NC(=O)C1CCN(C(=O)Cc2ccccc2)CC1,15,0.8,1,4,0.9,0
CCN(CC)CCNc1cc(C)nc2c1C(=O)C(=O)C=C2N1CCCCC1,.,.,.,51*,.,1
Cc1cccn2c(=O)c3cc(C#N)c(=NC(=O)c4ccncc4)n(CCCOC(C)C)c3nc12,25,0.7,1.7,4,2*,0
CCCCCCCC[n+]1cccc(C(=O)N(CC)CC)c1,20,0.8,1,4,1,0
CCN1CCN(c2c(Cl)cccc2NC(=O)c2ccc([N+](=O)[O-])cc2)CC1,4,1,1,-2,1,0
CCOCCCNC(=S)NCCNc1nc2ccc(C)cc2cc1C#N,19,0.8,1.5,0,2*,0
COc1ccccc1N1CSC2=C(C#N)C(c3ccc(SC)cc3)CC(=O)N2C1 (configuration not stated),65*,0.4,1.3,35,0.9,-1
